In article PMC6607395 (Molecular Pharmaceutics, 2019):

How the values were obtained:
[1] = target: rhPSMA (Homo sapiens, UniProt Q04609); test: PSMA enzyme inhibition assay; assay type: biochemical
[2] = tested on: DU145 (PSMA−) tumors; test: In vivo imaging and biodistribution, DU145 xenograft; set-up: species or system mouse; settings: DU145 model, 17 nmol/kg tail vein, 1–72 h
[3] = Pharmacokinetic profile in rats; settings: rat; for presence in plasma over time: single IV 0.1 μmol/kg
[4] = tested on: LNCaP (PSMA+) tumors; test: In vivo imaging and biodistribution, LNCaP xenograft; set-up: species or system mouse; settings: for ex vivo tissue biodistribution: 72 h postinjection, 17 nmol/kg; for whole body fluorescence signal over time: LNCaP model, 17 nmol/kg tail vein, 1–72 h
In short: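 Male athymic nu/nu mice (5 weeks old) carried subcutaneous LNCaP (5 × 10^6 cells) or DU145 (1 × 10^6 cells) flank tumours in 1:1 HBSS/Matrigel, grown to 100–150 mm3. Each received one tail-vein injection of 17 nmol/kg in 1% DMSO/99% saline (n = 3). Whole-body imaging ran at 1, 4, 24, 48 and 72 h (ex 685, em 800 nm). At 72 h, tumours, liver, kidney, heart and blood were excised, rinsed, weighed and imaged ex vivo, and mean AFU/mg was calculated.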

[5] = target: TTR in human serum (Homo sapiens, UniProt P02766); test: Fluorescent probe exclusion; assay type: binding; settings: for TTR occupancy: 10 μM ligand, human serum (TTR ∼5 μM), after 3 h relative to probe alone
[6] = target: Cathepsin B from human liver (Homo sapiens, UniProt P07858); test: MMAE release following cathepsin B cleavage; assay type: in vitro ADME; settings: 20 μM compound, cathepsin B 100 nM, pH 5.5, 37 °C, within 15 min
In short: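 Human liver cathepsin B was activated for 15 min at ambient temperature in 25 mM sodium acetate, 1 mM EDTA and 9.2 mM DTT, pH 5.5. It was then used at 100 nM with 20 μM substrate in 25 mM sodium acetate/1 mM EDTA, pH 5.5, at 37 °C. Aliquots taken at 0, 15, 30 min, 1 h and 2 h were quenched in acidified acetonitrile–water, chilled and centrifuged. Free MMAE was quantified by HPLC-UV at 210 nm, and its identity was confirmed by LC–MS/MS.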

[7] = target: human TTR (Homo sapiens, UniProt P02766); test: Fluorescence polarization; assay type: binding

Chain of rhPSMA (Q04609 whole entry): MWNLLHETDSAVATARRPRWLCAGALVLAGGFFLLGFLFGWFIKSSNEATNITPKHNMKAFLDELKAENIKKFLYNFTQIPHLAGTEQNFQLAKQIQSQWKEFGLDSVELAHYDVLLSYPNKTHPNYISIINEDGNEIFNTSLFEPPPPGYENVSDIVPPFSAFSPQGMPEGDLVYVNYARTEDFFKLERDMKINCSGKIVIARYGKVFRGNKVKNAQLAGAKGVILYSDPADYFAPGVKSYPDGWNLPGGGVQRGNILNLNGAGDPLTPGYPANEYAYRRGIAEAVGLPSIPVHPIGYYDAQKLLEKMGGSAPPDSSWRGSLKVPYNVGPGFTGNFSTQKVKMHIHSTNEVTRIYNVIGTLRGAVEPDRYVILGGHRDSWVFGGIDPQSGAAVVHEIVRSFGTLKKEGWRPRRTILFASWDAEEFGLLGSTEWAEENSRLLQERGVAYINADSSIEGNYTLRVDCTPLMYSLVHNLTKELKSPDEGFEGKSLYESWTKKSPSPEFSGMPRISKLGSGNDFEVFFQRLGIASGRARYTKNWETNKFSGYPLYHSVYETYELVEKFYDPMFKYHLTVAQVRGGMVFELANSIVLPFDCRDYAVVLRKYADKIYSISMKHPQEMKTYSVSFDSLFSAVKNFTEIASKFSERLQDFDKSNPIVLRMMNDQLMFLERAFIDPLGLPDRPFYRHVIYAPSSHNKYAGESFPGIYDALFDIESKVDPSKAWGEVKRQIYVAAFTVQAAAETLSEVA

| Structure (SMILES) | Ki ([1]; Ki on PSMA, absence of TTR) [nM] | TTR occupancy [5] [%] | Kd [7] [nM] | whole body fluorescence signal over time [2] | presence in plasma over time [3] | ex vivo tissue biodistribution [4] | whole body fluorescence signal over time [4] | also measured |
| --- | --- | --- | --- | --- | --- | --- | --- | --- |
| C#CCC(N)C(=O)NCCCCCC(=O)NCCCCC(NC(=O)NC(CCC(=O)O)C(=O)O)C(=O)O (stereo not shown) [ligand 22] | 9.5 |  |  |  |  |  |  |  |
| O=C(O)c1ccc2nc(-c3cc(Cl)cc(Cl)c3)oc2c1 [tafamidis, reference compound] |  | 50.8 ± 2.0 |  |  |  |  |  |  |
| CC[C@H](C)[C@@H]([C@@H](CC(=O)N1CCC[C@H]1[C@H](OC)[C@@H](C)C(=O)N[C@H](C)[C@@H](O)c1ccccc1)OC)N(C)C(=O)[C@@H](NC(=O)[C@H](C(C)C)N(C)C(=O)OCc1ccc(NC(=O)[C@H](CCCNC(N)=O)NC(=O)[C@@H](NC(=O)CCCCCN2C(=O)CC(SCCC(=O)N[C@@H](Cc3cn(CCOCCNCCCCCCOc4cc(OCCCc5c(C)n[nH]c5C)cc(C(=O)O)c4)nn3)C(=O)NCCCCCC(=O)NCCCC[C@H](NC(=O)N[C@@H](CCC(=O)O)C(=O)O)C(=O)O)C2=O)C(C)C)cc1)C(C)C (stereo partly shown) [TFM2] |  |  |  |  |  |  |  | MMAE release [6]: 98% |
| Cc1n[nH]c(C)c1CCCOc1cc(OCCCCCCN)cc(C(=O)O)c1 [ligand 2] |  |  | 48.9 |  |  |  |  | receptor occupancy at 10 µM ([5]; read-out: TTR occupancy): 80.4 ± 0.7% |

Second part, led by results:

| Ki ([1]; Ki on PSMA, absence of TTR) [nM] | TTR occupancy [5] [%] | Kd [7] [nM] | Structure (SMILES) | whole body fluorescence signal over time [2] | presence in plasma over time [3] | ex vivo tissue biodistribution [4] | whole body fluorescence signal over time [4] | also measured |
| --- | --- | --- | --- | --- | --- | --- | --- | --- |
| 20.7 |  |  | C#CC[C@H](NC(=O)CCCCC[N+]1=C(C=CC2=CC(=CC=C3N(C)c4ccc(S(=O)(=O)O)cc4C3(C)C)CCC2)C(C)(C)c2cc(S(=O)(=O)[O-])ccc21)C(=O)NCCCCCC(=O)NCCCC[C@H](NC(=O)N[C@@H](CCC(=O)O)C(=O)O)C(=O)O [BFM1] | significantly reduced at 4 h postinjection and reduced to the background level at 24 h | no measurable amount of BFM1 after 4 h | accumulated predominantly in PSMA expressing LNCaP tumors, with no substantial fluorescence activity in other tissues except kidneys | significantly reduced at 4 h postinjection and reduced to the background level at 24 h |  |
| 32.8 | 57.6 ± 1.9 | 374 | Cc1n[nH]c(C)c1CCCOc1cc(OCCCCCCNCCOCCn2cc(C[C@H](NC(=O)CCCCC[N+]3=C(C=CC4=CC(=CC=C5N(C)c6ccc(S(=O)(=O)O)cc6C5(C)C)CCC4)C(C)(C)c4cc(S(=O)(=O)[O-])ccc43)C(=O)NCCCCCC(=O)NCCCC[C@H](NC(=O)N[C@@H](CCC(=O)O)C(=O)O)C(=O)O)nn2)cc(C(=O)O)c1 [TFM1] | maintained a very high fluorescence signal at 4 h and the signal was maintained for up to 48 h postinjection | still present even after 24 h | accumulated predominantly in PSMA expressing LNCaP tumors, with no substantial fluorescence activity in other tissues except kidneys | maintained a very high fluorescence signal at 4 h and the signal was maintained for up to 48 h postinjection | Ki ([1]; Ki on PSMA in the presence of TTR, 1 μM TTR): 33.8 nM; fold higher MRT compared to BFM1 ([3]; IV 0.1 μmol/kg): ~16 fold; fold increase in t1/2 compared to BFM1 ([3]; IV 0.1 μmol/kg): ~6.6 fold; fold enhanced uptake in LNCaP compared to BFM1 ([4]; excised tumors, 72 h): ~3 fold; fold higher fluorescent signal in LNCaP compared to DU145 tumors ([4]; excised tumors, 72 h): ~7 fold |
